Measured values as given in ChEMBL document CHEMBL1124986, “Imidazodiazepinediones: a new class of adenosine receptor antagonists” (J Med Chem, 1990).

Tests used:
Adenosine A2 receptor [1] = biological target: T1, Adenosine A2 receptor (Rattus norvegicus, UniProt P29276+P30543); experiment: Antagonism of N-ethylcarboxamido adenosine-stimulated adenylate cyclase associated with stimulation of Adenosine A2 receptor of rat PC12 membranes; type: functional, cell membranes, Membrane; conditions: pc-12
Adenosine A2 receptor [2] = biological target: T1, Adenosine A2 receptor; experiment: Binding affinity for Adenosine A2 receptor from rat striatum using [3H]NECA as radioligand; type: protein assay
Adenosine receptor A1 = biological target: T2, Adenosine receptor A1 (Rattus norvegicus, UniProt P25099); experiment: Binding affinity for Adenosine A1 receptor from rat brain using [3H]-PIA as radioligand
T2 sequence (P25099 whole entry): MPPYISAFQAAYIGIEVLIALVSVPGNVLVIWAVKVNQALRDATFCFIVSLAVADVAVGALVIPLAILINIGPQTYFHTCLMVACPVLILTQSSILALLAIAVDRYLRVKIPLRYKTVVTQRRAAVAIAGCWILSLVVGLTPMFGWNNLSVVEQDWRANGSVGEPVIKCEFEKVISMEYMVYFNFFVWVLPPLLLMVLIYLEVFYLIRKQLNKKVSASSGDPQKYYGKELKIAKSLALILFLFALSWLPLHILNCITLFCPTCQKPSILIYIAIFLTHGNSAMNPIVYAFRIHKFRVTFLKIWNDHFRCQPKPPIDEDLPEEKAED
In short: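 Rat cerebral cortex membranes incubated with 1 nM [³H]PIA at 37 °C. Means ± SEM, n = 3-5. Where inhibition was incomplete, percent inhibition at the highest concentration tested is reported.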

[3] = biological target: Adenosine A2 receptor (Rattus norvegicus) (UniProt P29276+P30543); experiment: Inhibition of [3H]NECA binding to Adenosine A2 receptor in rat striatal membrane; type: cell membranes; parameters: concentration or dose not given beside the values; conditions: Striatum, concentration not given here
In short: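 Rat striatal membranes with 4 nM [³H]NECA; 50 nM N⁶-cyclopentyladenosine present to block A1 sites. IC50 converted to Ki by Cheng-Prusoff using KD 8.5 nM for [³H]NECA at A2 receptors. Means ± SEM, n = 3. Where inhibition was incomplete, percent inhibition at the highest concentration tested is reported.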

[4] = biological target: T3, Adenosine receptor A1 (Rattus norvegicus) (UniProt P25099); experiment: Inhibition of [3H]PIA binding to Adenosine A1 receptor in rat cerebral cortical membrane; type: cell membranes; parameters: concentration or dose not given beside the values; conditions: concentration not given here
T3 sequence (whole entry): T2 sequence (P25099 whole entry)
In short: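 Rat cerebral cortex membranes incubated with 1 nM [³H]PIA at 37 °C. […] Means ± SEM, n = 3-5. Where inhibition was incomplete, percent inhibition at the highest concentration tested is reported.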

| SMILES | Ki (Adenosine A2 receptor [1]) | Ki (Adenosine A2 receptor [2]) | Ki (Adenosine receptor A1) | inhibition [3] | inhibition [4] |
| --- | --- | --- | --- | --- | --- |
| CCN1CC(=O)N(CC)c2[nH]cnc2C1=O | > 300 µM | > 250 µM | – | 20% | 40% |
| CN1C(=O)CNC(=O)c2c1ncn2C | > 300 µM | >> 250 uM | > 250 µM | 11% | 10% |
| CCCN1CC(=O)N(CCC)c2ncn(Cc3ccccc3)c2C1=O | 47 µM | 52 µM | 11 µM | – | – |
| CCN1CC(=O)N(CC)c2ncn(Cc3ccccc3)c2C1=O | 76 µM | 81 µM | 16 µM | – | – |
| CCCN1C(=O)CNC(=O)c2c1ncn2Cc1ccccc1 | 163 µM | 151 µM | 32 µM | – | – |
| CCCN1CC(=O)N(CCC)c2ncn(C)c2C1=O | 170 µM | > 250 µM | > 250 µM | 23% | 40% |
| Cn1cnc2c1c(=O)[nH]c(=O)n2C [THEOBROMINE] | 250 µM | > 250 µM | 105 µM | 40% | – |
| CC(C)Cn1c(=O)n(C)c(=O)c2c1ncn2Cc1ccccc1 | 7.5 µM | 32 µM | 6.9 µM | – | – |
| CCCn1c(=O)c2c(ncn2Cc2ccccc2)n(CCC)c1=O | 0.88 µM | 3.8 µM | – | – | – |
| Cn1c(=O)c2c(ncn2Cc2ccccc2)n(C)c1=O | 5.6 µM | 46 µM | – | – | – |
| CN1CC(=O)N(C)c2ncn(Cc3ccccc3)c2C1=O | 120 µM | > 250 µM | 30 µM | 30% | – |
| CCN1CC(=O)N(CC)c2ncn(C)c2C1=O | 260 µM | > 250 µM | > 250 µM | 17% | 40% |
| CN1CC(=O)N(C)c2ncn(C)c2C1=O | > 300 µM | >> 250 uM | > 250 µM | 9% | 10% |

Further lines, results first:

| Ki (Adenosine A2 receptor [1]) | Ki (Adenosine A2 receptor [2]) | Ki (Adenosine receptor A1) | inhibition [3] | inhibition [4] | SMILES |
| --- | --- | --- | --- | --- | --- |
| > 300 µM | >> 250 uM | 236 µM | 11% | – | CCCN1C(=O)CNC(=O)c2[nH]cnc21 |
| > 300 µM | >> 250 uM | – | 9% | 30% | CN1CC(=O)N(C)c2[nH]cnc2C1=O |
| > 300 µM | >> 250 uM | 104 µM | 15% | – | CC(C)CN1C(=O)CN(C)C(=O)c2[nH]cnc21 |
| 6.3 µM | 9.1 µM | 6.7 µM | – | – | CC(C)Cn1c(=O)n(C)c(=O)c2nc[nH]c21 [ISOBUTYLMETHYLXANTHINE] |
| 116 µM | 140 µM | 11.3 µM | – | – | CC(C)CN1C(=O)CN(C)C(=O)c2c1ncn2Cc1ccccc1 |
| – | – | > 250 µM | – | – | CN1CC(=O)N(C)c2nc[nH]c2C1=O |
| – | – | > 250 µM | – | – | CCN1CC(=O)N(CC)c2nc[nH]c2C1=O |
